Series [1] deals with T1, ATP-dependent translocase ABCB1 (Homo sapiens, UniProt P08183). The experiment in a line: Inhibition of P-gp-mediated paclitaxel-resistance in P-glycoprotein-expressing human LCC-6 cells assessed as fold decrease in paclitaxel IC50 for cytotoxic activity at 1 uM after 5 days by MTS assay relative to control. It counts as cell-based. Particulars: lcc-6, 120 h. In a few lines:
(§1)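 ABCB1-transfected LCC6MDR cells (6000 per well) given serial paclitaxel, doxorubicin or vincristine with or without 1 μM modulator for 5 days at 37 °C. MTS/PMS added for 2 h, absorbance 490 nm. IC50 from dose-response curves. RF = IC50 without modulator / IC50 with modulator; mean ± SEM.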
On the technique in general: Formazan colour is commonly taken as a measure of viable cells.

A short description of series [2]: Cytotoxicity against wild type human LCC-6 cells after 3 days by MTS assay. It counts as cell-based. The note with it: LCC-6, 72 h.
The nature of series [3]: Cytotoxicity against multidrug-resistant human LCC-6 cells after 3 days by MTS assay. The series is classed as cell-based. Particulars: LCC-6, 72 h.
Another series concerns L929. Description: Cytotoxicity against mouse L929 cells after 3 days by MTS assay. The series is classed as cell-based. The note with it: L929, 72 h.
The target of series [4] is T1, ATP-dependent translocase ABCB1. Description: Inhibition of P-gp-mediated paclitaxel-resistance in P-glycoprotein-expressing human LCC-6 cells assessed as fractional inhibitory concentration index at 0.5 uM after 5 days by MTS assay in presence of 1-(3,4,5-Trimethoxybenzyl)-3,4-bis(3,4-dimethoxyphenyl)-1H-pyrrole-2,5-dione. The series is classed as cell-based. Particulars: lcc-6, 120 h. In a few lines:
(§2)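 LCC6MDR cells (6000 per well) given two modulators at 0.5 μM each, with serial paclitaxel, doxorubicin or vincristine, for 5 days at 37 °C. IC50 by MTS absorbance at 490 nm. FIC values come from IC50 relative to each modulator alone at 1 μM, and FICI is the sum (modified Chou–Talalay). Synergy: FICI ≤0.5; additive: 0.5–4; antagonism: >4.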

Series [5] has the same target. Description: Inhibition of P-gp-mediated paclitaxel-resistance in P-glycoprotein-expressing human LCC-6 cells assessed as fractional inhibitory concentration index at 0.5 uM after 5 days by fraction affected plot assay in presence of 1-(3,4,5-Trimethoxybenzyl)-3,4-bis(3,4-dimethoxyphenyl)-1H-pyrrole-2,5-dione. The series is classed as cell-based. Particulars: lcc-6, 120 h.

Series [6] shares this target. Description: Inhibition of P-gp-mediated doxorubicin-resistance in P-glycoprotein-expressing human LCC-6 cells assessed as fold decrease in doxorubicin IC50 for cytotoxic activity at 1 uM after 5 days by MTS assay. The series is classed as cell-based. Particulars: lcc-6, 120 h. In a few lines: as §1
The target is the same in series [7]. The experiment in a line: Inhibition of P-gp-mediated vincristine-resistance in P-glycoprotein-expressing human LCC-6 cells assessed as fold decrease in vincristine IC50 for cytotoxic activity at 1 uM after 5 days by MTS assay. The series is classed as cell-based. Particulars: lcc-6, 120 h. In short, it runs like this: as §1
Series [8] has the same target. Description: Inhibition of P-gp-mediated doxorubicin-resistance in P-glycoprotein-expressing human LCC-6 cells assessed as fractional inhibitory concentration index at 0.5 uM after 5 days by MTS assay in presence of 1-(3,4,5-Trimethoxybenzyl)-3,4-bis(3,4-dimethoxyphenyl)-1H-pyrrole-2,5-dion. The series is classed as cell-based. Particulars: lcc-6, 120 h. In a few lines: as §2

Series [9] shares this target. Description: Inhibition of P-gp-mediated vincristine-resistance in P-glycoprotein-expressing human LCC-6 cells assessed as fractional inhibitory concentration index at 0.5 uM after 5 days by MTS assay in presence of 1-(3,4,5-Trimethoxybenzyl)-3,4-bis(3,4-dimethoxyphenyl)-1H-pyrrole-2,5-dione. Particulars: lcc-6, 120 h. It counts as cell-based. In short, it runs like this: as §2

The test system of another series is LCC-6. The experiment in a line: Increase in doxorubicin concentration in wild type human LCC-6 cells at 3 uM after 150 mins by spectrofluorimetry. It counts as functional, cell-based. In short, it runs like this:
(§3)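 Cells (1 × 10⁶ LCC6 or LCC6MDR) incubated with 20 μM doxorubicin plus modulator for 150 min at 37 °C; 0.4% DMSO as negative control. Cells washed in cold PBS pH 7.4 and lysed in 0.75 M HCl/0.2% Triton X-100 in isopropanol. Supernatant doxorubicin fluorescence read at ex 460/em 610 nm. Duplicate, repeated twice; mean ± SEM.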

In series [10] the target is T1, ATP-dependent translocase ABCB1. Description: Inhibition of P-gp-mediated doxorubicin-resistance in P-glycoprotein-expressing human LCC-6 cells assessed as increase in intracellular doxorubicin accumulation at 3 uM after 150 mins by spectrofluorimetry relative to control. It counts as cell-based. Particulars: lcc-6, 2.5 h. In a few lines: as §3
For series [11] the target is unchanged. Description: Inhibition of P-gp-mediated doxorubicin-resistance in P-glycoprotein-expressing human LCC-6 cells assessed as increase in intracellular doxorubicin accumulation at 0.25 to 3 uM after 150 mins by spectrofluorimetry. The note with it: lcc-6, 2.5 h. It counts as cell-based. In a few lines:
as §3

For series [12] the target is unchanged. Description: Inhibition of P-gp-mediated doxorubicin-resistance in P-glycoprotein-expressing human LCC-6 cells assessed as increase in intracellular doxorubicin accumulation at 8 to 16 uM after 150 mins by spectrofluorimetry. The series is classed as cell-based. The note with it: lcc-6, 2.5 h. In a few lines: as §3
Series [13] is described as follows: Noncompetitive inhibition of P-gp-mediated doxorubicin transport in multidrug-resistant human LCC-6 cells after 150 mins by dixon plot analysis. The series is classed as cell-based. In short, it runs like this:
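LCC6MDR cells (1 × 10⁶) incubated with doxorubicin at 1.5, 4.4, 13.3 or 40 μM and modulator at 0, 0.5, 1 or 2 μM for 150 min at 37 °C. Lysis and fluorescence done as in the accumulation assay. Ki taken from a Dixon plot of reciprocal retention rate vs modulator concentration. Slope replot vs 1/[doxorubicin] used to assign mechanism. Two to four experiments.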

Activity calls are given as the source filed them. No cut-off for these calls is given here.

T1 sequence (P08183 whole entry): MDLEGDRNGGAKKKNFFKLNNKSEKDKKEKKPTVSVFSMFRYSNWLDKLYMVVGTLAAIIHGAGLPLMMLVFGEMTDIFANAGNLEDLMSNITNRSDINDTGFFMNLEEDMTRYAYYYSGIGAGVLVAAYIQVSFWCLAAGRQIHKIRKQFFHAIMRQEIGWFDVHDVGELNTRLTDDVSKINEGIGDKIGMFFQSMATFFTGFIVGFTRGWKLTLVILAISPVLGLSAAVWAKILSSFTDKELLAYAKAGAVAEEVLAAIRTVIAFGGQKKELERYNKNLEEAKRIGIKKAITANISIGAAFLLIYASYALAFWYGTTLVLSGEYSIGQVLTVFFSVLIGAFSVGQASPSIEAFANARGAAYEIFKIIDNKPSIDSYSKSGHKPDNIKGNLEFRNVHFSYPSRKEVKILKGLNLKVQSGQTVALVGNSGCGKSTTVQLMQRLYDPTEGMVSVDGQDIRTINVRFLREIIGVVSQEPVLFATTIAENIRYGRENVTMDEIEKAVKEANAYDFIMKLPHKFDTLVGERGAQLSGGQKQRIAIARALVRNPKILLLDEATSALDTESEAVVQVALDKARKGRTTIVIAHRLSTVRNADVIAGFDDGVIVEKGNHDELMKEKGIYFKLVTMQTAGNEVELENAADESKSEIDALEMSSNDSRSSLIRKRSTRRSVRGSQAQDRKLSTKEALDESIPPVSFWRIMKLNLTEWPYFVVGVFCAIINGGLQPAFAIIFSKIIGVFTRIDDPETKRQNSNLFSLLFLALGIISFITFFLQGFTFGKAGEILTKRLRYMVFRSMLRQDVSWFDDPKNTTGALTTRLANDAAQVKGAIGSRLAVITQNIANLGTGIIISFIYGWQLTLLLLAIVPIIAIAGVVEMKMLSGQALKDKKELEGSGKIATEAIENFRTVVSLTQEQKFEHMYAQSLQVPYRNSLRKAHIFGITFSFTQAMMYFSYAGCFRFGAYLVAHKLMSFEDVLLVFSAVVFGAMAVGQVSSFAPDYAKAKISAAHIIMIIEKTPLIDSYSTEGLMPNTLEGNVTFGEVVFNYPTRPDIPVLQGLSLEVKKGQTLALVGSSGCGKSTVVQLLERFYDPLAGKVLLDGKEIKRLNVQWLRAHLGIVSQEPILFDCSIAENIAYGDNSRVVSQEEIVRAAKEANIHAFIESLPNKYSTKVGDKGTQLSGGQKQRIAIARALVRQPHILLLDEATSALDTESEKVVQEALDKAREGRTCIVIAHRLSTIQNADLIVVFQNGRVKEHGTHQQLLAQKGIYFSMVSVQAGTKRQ

One may read the IC50 as the concentration that inhibits the measured activity by half. On to `COc1ccc(C2=C(c3ccc(OC)c(OC)c3)C(=O)N(C/C=C/c3cc(OC)c(OC)c(OC)c3)C2=O)cc1OC`, for which the “fold change (FC)” value in series [1] stood at 6.2. Besides, the IC50 (in series [2]; in series [3]; with L929) was greater than 100 µM in each case.
In the case of `COc1ccc(CCN2C(=O)C(c3ccc(OC)c(OC)c3)=C(c3ccc(OC)c(OC)c3)C2=O)cc1`, in series [1], the “fold change (FC)” value is given as 10.7. Also, the IC50 came to 32.5 µM in series [2], 18 µM in series [3] and 21.6 µM in the series on L929. In addition, the “fractional inhibitory concentration index (FICI)” value in [4] and in series [5] was 1.61 throughout.
For the molecule `COc1ccc(C2=C(c3ccc(OC)c(OC)c3)C(=O)N(CCN3C(=O)C(c4ccc(OC)c(OC)c4)=C(c4ccc(OC)c(OC)c4)C3=O)C2=O)cc1OC`, in series [1], the “fold change (FC)” value worked out at 1.4. In addition, the IC50 (in [3]; in the series with L929) was greater than 100 µM throughout.
On to `C/C=C/C[C@@H](C)C(=O)[C@H]1C(=O)N[C@@H](C(C)C)C(=O)N(C)CC(=O)N(C)[C@@H](CC(C)C)C(=O)N[C@@H](C(C)C)C(=O)N(C)[C@@H](CC(C)C)C(=O)N[C@@H](C)C(=O)N[C@H](C)C(=O)N(C)[C@@H](CC(C)C)C(=O)N(C)[C@@H](CC(C)C)C(=O)N(C)[C@@H](C(C)C)C(=O)N1C` [VALSPODAR], for which the “fold change (FC)” value in series [1] is 101.8.
For orientation: Ki means a measure of affinity in units of concentration, obtained from inhibition or displacement. Higher therefore signals a looser hold on the target. Take `COc1ccc(C(=O)CN2C(=O)C(c3ccc(OC)c(OC)c3)=C(c3ccc(OC)c(OC)c3)C2=O)cc1`: the “fold change (FC)” value is recorded as 9.9 in series [1], 5.2 in series [6], 9.3 in series [7] and 2.1 in series [10]. In addition, the IC50 in [2] is greater than 100 µM; in [3], 90 µM; in the series with L929 it was greater than 100 µM. For the same molecule, the “fractional inhibitory concentration index (FICI)” value is 0.42 in series [4], 1.26 in [8], 0.89 in [9] and 0.42 in series [5]. The result with LCC-6 was inactive. In addition, the results for the Activity result in [11] and in series [12] were “Active” and “Not Active”, respectively. Besides, the Ki in [13] came out at 5.4 µM.
Turning to `COc1ccc(C2=C(c3ccc(OC)c(OC)c3)C(=S)N(CCc3cc(OC)c(OC)c(OC)c3)C2=O)cc1OC`, in series [1], the “fold change (FC)” value worked out at 2.8.
Regarding `COc1ccc(C2=C(c3ccc(OC)c(OC)c3)C(=O)N(Cc3cc(OC)c(OC)c(OC)c3)C2=O)cc1OC`, the “fold change (FC)” value in [1] is on record as 18.2; in series [6], 9.5; in series [7], 14.6; in series [10], 3. Moreover, the IC50 (in series [2]; in series [3]; in the series with L929) was greater than 100 µM throughout. In addition, the outcome in the series on LCC-6 was inactive. The Activity entry in [11] is “Active”; in series [12], “Not Active”. The Ki in [13] worked out at 5.5 µM.
Turning to `COc1ccc(C2=C(c3ccc(OC)c(OC)c3)C(=O)N(CC(=O)c3ccccc3)C2=O)cc1OC`, the “fold change (FC)” value in series [1] was 3.9. The IC50 (in series [3]; in the series on L929) was greater than 100 µM throughout.
Regarding `COc1ccc(-c2cn(Cc3cc(OC)c(OC)c(OC)c3)c(OCc3cc(OC)c(OC)c(OC)c3)c2-c2ccc(OC)c(OC)c2)cc1OC`, the “fold change (FC)” value in series [1] was found to be 1.6. Also, the IC50 (in series [2]; in [3]; in the series with L929) was greater than 100 µM throughout.
`COc1ccc(C(=O)CN2C(=O)C(c3ccc(OC)c(OC)c3)=C(c3ccc(OC)c(OC)c3)C2=O)cc1OC`: the “fold change (FC)” value in series [1] turned out to be 8.2. Moreover, the half-maximal inhibitory concentration (IC50) (in series [2]; in series [3]; in the series on L929) was greater than 100 µM throughout. Further, the “fractional inhibitory concentration index (FICI)” value in [4] and in series [5] was 2.05 each time.
As to `COc1ccc(CN2C(=O)C(c3ccc(OC)c(OC)c3)=C(c3ccc(OC)c(OC)c3)C2=O)cc1`, the “fold change (FC)” value in series [1] was determined as 9.3. Also, the IC50 (in [2]; in series [3]; with L929) was greater than 100 µM throughout.
As for `COc1ccc(C2=C(c3ccc(OC)c(OC)c3)C(=O)N(CCc3ccccc3)C2=O)cc1OC`, the “fold change (FC)” value in [1] was 3.6. The IC50 (in series [3]; in the series with L929) was greater than 100 µM each time.
For the molecule `COc1ccc(C2=C(c3ccc(OC)c(OC)c3)C(=O)N(CCc3cc(OC)c(OC)c(OC)c3)C2=O)cc1OC`, the “fold change (FC)” value in [1] is given as 4.5. The IC50 (in series [2]; in [3]; with L929) was greater than 100 µM in each case.
As for `COc1ccc(C2=C(c3ccc(OC)c(OC)c3)C(=O)N(CCO)C2=O)cc1OC`, in series [1], the “fold change (FC)” value worked out at 1.8. Besides, the IC50 was 84 µM in [3] and greater than 100 µM in the series with L929.
Taken in the same sequence, the figures for `COc1ccc(C2=C(c3ccc(OC)c(OC)c3)C(=S)N(Cc3ccccc3)C2=O)cc1OC` were 3.4, greater than 100 µM and greater than 100 µM.
Take `COc1ccc(C2=C(c3ccc(OC)c(OC)c3)C(=O)N(CCCc3cc(OC)c(OC)c(OC)c3)C2=O)cc1OC`: the “fold change (FC)” value in series [1] was determined as 4.7. The IC50 (in series [2]; in series [3]; with L929) was greater than 100 µM throughout.
With `COc1ccc(C2=C(c3ccc(OC)c(OC)c3)C(=O)N(Cc3ccccc3)C2=O)cc1OC`, the “fold change (FC)” value in [1] was determined as 7.9.
Regarding `COc1ccc(CCN2C(=O)C(c3ccc(OC)c(OC)c3)=C(c3ccc(OC)c(OC)c3)C2=O)cc1OC`, the “fold change (FC)” value in series [1] came to 6.9. In addition, the IC50 (in series [2]; in series [3]; with L929) was greater than 100 µM throughout.
On to `COc1ccc(CN2C(=O)C(c3ccc(OC)c(OC)c3)=C(c3ccc(OC)c(OC)c3)C2=O)cc1OC`, for which the “fold change (FC)” value in [1] is 12.4. The IC50 (in series [2]; in [3]; in the series on L929) was greater than 100 µM each time. Moreover, the “fractional inhibitory concentration index (FICI)” value in series [4] and in series [5] was 2.21 throughout.
Consider `COc1ccc(C2=C(c3ccc(OC)c(OC)c3)C(=O)N(CCCN3C(=O)C(c4ccc(OC)c(OC)c4)=C(c4ccc(OC)c(OC)c4)C3=O)C2=O)cc1OC`, for which the “fold change (FC)” value in [1] is listed as 5.2. Also, the IC50 (in [2]; in [3]; in the series on L929) was greater than 100 µM in each case.
Take `COc1ccc(C2=C(c3ccc(OC)c(OC)c3)C(=O)N(CN3C(=O)C(c4ccc(OC)c(OC)c4)=C(c4ccc(OC)c(OC)c4)C3=O)C2=O)cc1OC`: the “fold change (FC)” value in series [1] stood at 8. Besides, the IC50 (in series [2]; in series [3]; in the series on L929) was greater than 100 µM in each case.
